Experimental data as given in ChEMBL document CHEMBL1134305, “Synthesis and structure-activity relationships of N-(1-benzylpiperidin-4-yl)arylacetamide analogues as potent sigma1 receptor ligands” (J Med Chem, 2001).

Biological target: Sigma 2 receptor
Assay: Binding affinity for sigma 2 opioid receptor, measured on rat liver membranes using [3H]- DTG as radioligand in the presence of (+)-pentazocine
Parameters: species or system Membrane
Summary of the method: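 Rat liver P2 membranes (male Sprague-Dawley, 300-350 g; 35 µg protein) incubated with 3 nM [3H]DTG plus 100 nM (+)-pentazocine masking σ1 sites, in 50 mM Tris-HCl pH 8.0, 120 min, 25 °C. Test compounds at 0.005-1000 nM (eight concentrations). Nonspecific binding defined with 5 µM DTG. Filtration, scintillation counting. IC50 by nonlinear regression, generally in triplicate. Ki from at least three experiments.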

Ki | SMILES
257 nM | O=C(Cc1cccc(Cl)c1)NC1CCN(Cc2ccc(I)cc2)CC1
112 nM | O=C(Cc1ccc2ccccc2c1)NC1CCN(Cc2ccccc2)CC1
140 nM | O=C(Cc1ccccc1F)NC1CCN(Cc2ccc(F)cc2)CC1
50.3 nM | O=C(Cc1cccc(F)c1)NC1CCN(Cc2cccc(I)c2)CC1
> 1000 nM | O=C(Cc1cc(=O)oc2cc(O)ccc12)NC1CCN(Cc2ccccc2)CC1
300 nM | O=C(Cc1ccccc1)NC1CCN(Cc2ccc(C(F)(F)F)cc2)CC1
31 nM | O=C(Cc1cccc(F)c1)NC1CCN(Cc2ccc(F)cc2)CC1
189 nM | O=C(Cc1ccccc1)NC1CCN(Cc2ccc3ccccc3c2)CC1
> 1000 nM | O=C(Cc1ccncc1)NC1CCN(Cc2ccccc2)CC1
25 nM | O=C(Nc1cccc2ccccc12)NC1CCN(Cc2ccccc2)CC1
> 1000 nM | O=C(Cc1cccnc1)NC1CCN(Cc2ccccc2)CC1
191 nM | O=C(Cc1ccccc1)NC1CCN(Cc2cccc(I)c2)CC1
337 nM | O=C(Cc1ccsc1)NC1CCN(Cc2ccccc2)CC1
> 1000 nM | O=C(Cc1c[nH]cn1)NC1CCN(Cc2ccccc2)CC1
393 nM | O=C(Cc1cccs1)NC1CCN(Cc2ccccc2)CC1
30.3 nM | O=C(Cc1cccc(Cl)c1)NC1CCN(Cc2cccc(I)c2)CC1
> 1000 nM | O=C(Cc1ccccn1)NC1CCN(Cc2ccccc2)CC1
416 nM | COc1ccc2c(c1)C(CC(=O)NC1CCN(Cc3ccccc3)CC1)CC2=O (stereo not given)
423 nM | O=C(Cc1ccccc1)NC1CCN(Cc2ccc(Cl)c(Cl)c2)CC1
9.38 nM | O=C(Cc1cccc(Cl)c1)NC1CCN(Cc2ccc(F)cc2)CC1
> 1000 nM | O=C(Cc1ccccc1)NC1CCN(Cc2cccc(F)c2)CC1
694 nM | O=C(Cc1ccccc1)NC1CCN(Cc2ccc(I)cc2)CC1

Ki | SMILES
678 nM | O=C(Cc1c[nH]c2ccc(Br)cc12)NC1CCN(Cc2ccccc2)CC1
6.06 nM | O=C(Cc1cccc(Br)c1)NC1CCN(Cc2ccc(F)cc2)CC1
171 nM | O=C(Cc1ccccc1)NC1CCN(Cc2ccc3c(c2)OCO3)CC1
39.4 nM | O=C(Cc1cccc2ccccc12)NC1CCN(Cc2ccccc2)CC1
59.3 nM | O=C(Cc1cccc(Br)c1)NC1CCN(Cc2cccc(I)c2)CC1
> 1000 nM | O=C(Cc1ccccc1)NC1CCN(Cc2ccccc2C(F)(F)F)CC1
> 1000 nM | O=C(Cc1c[nH]c2ccccc12)NC1CCN(Cc2ccccc2)CC1
82.9 nM | O=C(Cc1ccccc1)NC1CCN(Cc2ccc(F)cc2)CC1
181 nM | O=C(Cc1ccccc1F)NC1CCN(Cc2cccc(I)c2)CC1
233 nM | O=C(Cc1ccccc1F)NC1CCN(Cc2ccc(I)cc2)CC1
90.3 nM | O=C(Cc1cccc(Br)c1)NC1CCN(Cc2ccc(I)cc2)CC1
631 nM | O=C(Cc1ccccc1)NC1CCN(Cc2ccccc2I)CC1
232 nM | O=C(Cc1ccccc1)NC1CCN(Cc2ccc(F)c(F)c2)CC1
319 nM | O=C(Cc1ccccc1)NC1CCN(Cc2ccc([N+](=O)[O-])cc2)CC1
61.3 nM | O=C(Cc1ccc(I)cc1)NC1CCN(Cc2ccccc2)CC1
168 nM | O=C(Cc1cccc(F)c1)NC1CCN(Cc2ccc(I)cc2)CC1
> 1000 nM | O=C(CSc1ncccn1)NC1CCN(Cc2ccccc2)CC1
683 nM | O=C(Cc1ccccc1)NC1CCN(Cc2ccccc2F)CC1
513 nM | O=C(Cc1ccccc1)NC1CCN(Cc2cccc(C(F)(F)F)c2)CC1
> 1000 nM | COc1ccc2[nH]cc(CC(=O)NC3CCN(Cc4ccccc4)CC3)c2c1
240 nM | O=C(Cc1ccccc1)NC1CCN(Cc2ccccc2)CC1

SMILES | Ki
O=C(Cc1ccccc1)NC1CCN(CCc2ccccc2)CC1 | 107 nM
OC(CCCN1CCC(O)(c2ccc(Cl)cc2)CC1)c1ccc(F)cc1 (stereo not given) [HYDROXYHALOPERIDOL] | 28.6 nM
